High-throughput results deposited in PubChem by several laboratories.
STAT1 inh: STAT1 signaling inhibition | NIH 3T3 STAT1-luciferase reporter, IFN-gamma, luminescence | inhibition, % at 5.5 µM | hit rate 0.35% among 200,000 | AID 920;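 active = inhibition above a set limit, the mean inhibition across all tested compounds plus 3 SD, cut at about 34% in these data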;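 note: 0% = IFN-gamma with DMSO and 100% = IFN-gamma with 300 µM nifuroxazide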
STAT3 activator: increases IL-6 driven STAT3 reporter signal; hit rate 0.91% among 190,000; AID 871; U3A cells, IL-6 STAT3-luciferase reporter, luminescence; 100% = signal with IL-6 EC80 alone; activation (% of control), % at 5.6 µM;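 active = activation above the screen-wide mean of compound activation plus 3 SD, cut at about 130% in these data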;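 note: 0% = background luminescence of wells with medium and substrate only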
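Detection: reporter luminescence signal / Assay system: STAT1-lacking human U3A cells, STAT3 luciferase reporter / Incubation: compound pre-incubation 1 h before IL-6, then 6 h stimulation at 37 °C / Control set: IL-6-only high control / Read-out: % activation relative to IL-6 control / Probe or stimulus: Interleukin-6, 33 ng/mL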
STAT1 act: activators of IFN-gamma induced STAT1 signaling; hit rate 2.6% among 200,000; activation (% of control), % at 5.5 µM; NIH 3T3 STAT1-luciferase reporter, luminescence; 100% = IFN-gamma alone, no compound;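 active = activation above the screen-wide mean activation plus 3 SD, cut at about 130% in these data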;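 note: raw ratio to IFN-gamma control signal so 100% means no change and 0% no light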
HSV replic up: HSV replication enhancement; HSV replication augmentation in cells, fold increase; maximum fold increase; hit rate 0.005% among 220,000; AID 1956; in the data active = maximum fold increase above about 1.5; inconclusive = no clear call, values can overlap the other calls; tested in PC3 cells
Cl transport mod: KCC2 (human) Cl- transport modulation; KCC2 cells, thallium flux FluoZin-2 fluorescence; Q9H2X9; hit rate 2.2% among 190,000; B-score of Tl+ flux slope (higher = more flux/activation; lower = inhibition) at 10 µM;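 active = thallium flux slope and its plate-corrected score both differing from the plate sample mean at a set confidence after two filtering rounds, in either direction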;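 note: slope of fluorescence scaled to starting intensity during 10 to 20 s after thallium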
Target sequence (Q9H2X9 whole entry, looked up): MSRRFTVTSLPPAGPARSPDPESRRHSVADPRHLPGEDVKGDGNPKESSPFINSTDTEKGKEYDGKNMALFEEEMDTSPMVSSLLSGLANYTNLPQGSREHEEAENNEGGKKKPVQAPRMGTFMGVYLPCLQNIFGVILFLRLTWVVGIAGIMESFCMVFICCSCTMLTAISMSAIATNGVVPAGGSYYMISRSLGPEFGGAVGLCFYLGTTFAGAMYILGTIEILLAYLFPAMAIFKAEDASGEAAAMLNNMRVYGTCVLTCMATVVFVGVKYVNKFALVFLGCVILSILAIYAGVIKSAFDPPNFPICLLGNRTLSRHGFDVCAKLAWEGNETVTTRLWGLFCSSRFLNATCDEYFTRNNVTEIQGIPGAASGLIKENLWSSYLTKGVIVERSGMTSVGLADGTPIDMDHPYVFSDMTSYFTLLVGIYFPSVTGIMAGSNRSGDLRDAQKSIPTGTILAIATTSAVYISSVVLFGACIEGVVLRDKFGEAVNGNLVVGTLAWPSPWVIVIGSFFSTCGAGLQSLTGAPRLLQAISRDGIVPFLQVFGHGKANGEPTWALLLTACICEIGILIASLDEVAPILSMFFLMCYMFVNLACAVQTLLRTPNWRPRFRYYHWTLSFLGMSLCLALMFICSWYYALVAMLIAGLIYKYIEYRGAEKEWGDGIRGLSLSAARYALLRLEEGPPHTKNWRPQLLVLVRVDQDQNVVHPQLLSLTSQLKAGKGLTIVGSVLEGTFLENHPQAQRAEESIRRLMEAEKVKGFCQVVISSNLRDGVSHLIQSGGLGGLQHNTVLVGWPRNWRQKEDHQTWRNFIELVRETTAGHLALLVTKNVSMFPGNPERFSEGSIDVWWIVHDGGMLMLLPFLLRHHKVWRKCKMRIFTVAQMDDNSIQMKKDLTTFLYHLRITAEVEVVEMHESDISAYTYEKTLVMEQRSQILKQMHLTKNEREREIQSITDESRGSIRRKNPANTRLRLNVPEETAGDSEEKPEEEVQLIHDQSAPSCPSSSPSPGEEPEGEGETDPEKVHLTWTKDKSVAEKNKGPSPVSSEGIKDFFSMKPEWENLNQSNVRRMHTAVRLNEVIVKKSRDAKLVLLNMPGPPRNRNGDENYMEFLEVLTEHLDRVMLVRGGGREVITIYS
STAT3 blocker: inhibitors of IL-6 induced STAT3 signaling; U3A cells, IL-6 STAT3-luciferase reporter, luminescence; host cell line lacks STAT1; AID 862; inhibition, % at 5.5 µM; hit rate 0.89% among 190,000;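 active = inhibition above the mean inhibition across all screened compounds plus 3 SD, cut at about 44% in these data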;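 note: 0% = DMSO only wells and 100% = 100 µM nifuroxazide control wells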
KCC2 sec1: KCC2 (human) modulation, secondary assay; AID 1713; hit rate 15% among 3,700; normalised thallium flux (F/F0 slope) at 10 µM; shares compounds with Cl transport mod; HEK293-KCC2, thallium flux, FluoZin2 fluorescence; active compounds read high;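 active = thallium flux slope above the same plate's solvent-only control mean plus 3 SD; inconclusive = the two replicate wells disagree; inactive = no significant difference from solvent-only control wells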
KCC2 bumet counter: thallium flux despite bumetanide block in KCC2 cells, secondary assay 3 | hit rate 49% among 3,700 | normalized thallium flux at 10 µM | HEK293-KCC2 + bumetanide/ouabain, thallium flux FluoZin2; active compounds read high | shares compounds with Cl transport mod | AID 1714;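 active = thallium entry rate above the same plate's blocked-transporter control wells by more than 3 SD; inconclusive = the two repeat wells disagree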;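 note: raw slope of fluorescence over initial fluorescence between 10 and 20 s after thallium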
KCC2 secondary2: confirmation of human KCC2 transport modulators; normalized thallium flux at 10 µM; HEK293-KCC2, thallium flux FluoZin2 fluorescence; actives lie on both sides; F/F0 rise rate, 10–20 s post-thallium; hit rate 23% among 3,700; shares compounds with Cl transport mod;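 active = thallium flux slope more than 3 SD above or below the plate's solvent-only control mean, mostly below; inconclusive = the two repeat wells disagreed; inactive = no significant shift from solvent-only controls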;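 note: raw slope with 0.1% DMSO as baseline and bumetanide as block control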
HEK counter1: parental HEK flux effect, counter-screen. thallium flux rate (normalised fluorescence) at 10 µM. shares compounds with Cl transport mod. hit rate 46% among 3,700. HEK293 parental cells, thallium flux FluoZin2, ouabain; baseline-ratio fluorescence slope, 10–20 s after thallium;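 active = thallium flux rate significantly above the same plate's solvent-only control wells, beyond their mean plus 3 SD; inconclusive = the two replicate wells gave conflicting results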
KCC2 ouabain: confirmation of human KCC2 modulators with ouabain | shares compounds with Cl transport mod | HEK293-KCC2, thallium flux FluoZin2 fluorescence; bidirectional: low = inhibitor, high = activator | raw Tl+ flux slope (below DMSO = inhibition, above = activation) at 10 µM | hit rate 48% among 3,700;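 active = thallium flux slope beyond 3 SD from same-plate DMSO control mean in most replicates, usually higher, sometimes lower; inconclusive = repeat tests gave conflicting results; inactive = no significant difference from controls in most replicates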;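 note: slope of initial-normalized fluorescence between seconds 10 and 20 after thallium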
HEK counter2: counter-screen for KCC2 modulators: effect in parental HEK293 cells | AID 1718 | thallium flux FluoZin-2 fluorescence slope | thallium flux slope at 10 µM | hit rate 33% among 3,700 | shares compounds with Cl transport mod;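 active = thallium flux slope above the same plate's solvent-control mean plus 3 SD in both duplicate wells; inconclusive = duplicate wells that disagreed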;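 note: run without ouabain in cells lacking the KCC2 cotransporter; slope of fluorescence scaled to its starting value between 10 and 20 s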
* marks the source's active call; other numbers are inactive results; i = inactive; ? = inconclusive; . = no result given. Shown are actives, neighbours in structure and some others; about 5.5% of the full set was active somewhere.

SMILES | STAT1 inh | STAT3 activator | STAT1 act | HSV replic up | Cl transport mod | STAT3 blocker | KCC2 sec1 | KCC2 bumet counter | KCC2 secondary2 | HEK counter1 | KCC2 ouabain | HEK counter2
CC(/C=C/c1ccccc1)=N\NC(=S)NC(C)C | 7 | 88 | 92 | i | 8* | 19 | 0.0068 | 0.018* | 0.03 | 0.017* | ? | 0.014*
COc1ccccc1NC1=Nc2cccc3cccc1c23 | . | . | . | i | -0.94 | . | . | . | . | . | . | .
CCCCc1c(C)nc2ccc(C)cc2c1SCCC(=O)O | 0 | 106 | 100 | i | -3.8* | -6 | 0.0065 | ? | 0.023* | 0.0075 | 0.015* | 0.01
COC(=O)c1ccc(NC(=O)c2snnc2-c2ccccc2)cc1 | 8 | 84 | 91 | i | 0.53 | 25 | . | . | . | . | . | .
CCOc1ccc(N2C(=O)CS/C2=N/NC(=O)COc2ccc3ccccc3c2)cc1 | -5 | 92 | 104 | i | -5* | 11 | 0.0087 | 0.006 | 0.029* | 0.0045 | 0.016* | 0.011
CN(C)S(=O)(=O)N(CC(=O)NCCSCc1ccccc1)c1ccccc1 | -3 | 110 | 101 | i | -3.7* | -7 | 0.0062 | 0.006* | 0.024* | 0.0071 | ? | 0.01
Clc1c(Cl)c(Cl)c2n[nH]nc2c1Cl | . | . | . | i | -6.7* | . | ? | 0.0051 | ? | 0.0034* | 0.013* | 0.0074*
O=S1(=O)CCN2C(=N1)Sc1c2ccc2c1CCCC2 | -11 | 85 | 111 | i | 7.7* | 24 | 0.0098 | 0.0053 | 0.033 | 0.0072 | 0.022 | 0.01
O=C(CCc1nc2ccccc2c(=O)[nH]1)OCc1ccc(Cl)cc1Cl | 5 | 101 | 95 | i | 0.26 | 4 | . | . | . | . | . | .
O=c1c(-c2ccc(F)cc2)coc2cc(O)ccc12 | -50 | 95 | 146* | i | -5.8* | 10 | 0.0084 | 0.0065 | 0.028 | 0.0078 | 0.021* | ?
O=[N+]([O-])c1cc(/C=N/O)ccc1Oc1cccc(Cl)c1 | -4 | 108 | 102 | i | -1.4 | -2 | . | . | . | . | . | .
COCCn1c(-c2ccc(Cl)cc2Cl)nc2c(c(=O)c3ccccc3n2C)c1=O | 5 | 103 | 97 | i | -3.4* | -6 | 0.006 | 0.0047 | 0.024* | ? | 0.013* | 0.0096
N#C/C(=C\c1ccc(-c2ccccc2[N+](=O)[O-])o1)C(=O)Nc1nc(-c2cccs2)cs1 | 0 | 96 | 100 | i | 7.7* | 0 | 0.018 | 0.027* | 0.032 | 0.017* | 0.022* | 0.016*
Cc1ccc2c(c1)NCC(C(=O)NCc1ccccc1)O2 (centres undefined) | 3 | 98 | 98 | . | 0.64 | 2 | . | . | . | . | . | .
O=C(COc1ccc(Cl)cc1)N/N=C/CCc1ccccc1 | 1 | 99 | 99 | i | -1.2 | 9 | . | . | . | . | . | .
COc1ccc(CN2CN(S(=O)(=O)c3cccs3)c3nc4ccccc4nc32)cc1 | . | . | . | i | 0.64 | . | . | . | . | . | . | .
Nc1ccc(C(=O)OCC(=O)N2CCc3ccccc3C2)cc1[N+](=O)[O-] | -6 | 113 | 106 | i | -5.9* | -18 | 0.0057 | 0.0058 | 0.027* | ? | 0.012* | 0.01
Cc1cc(-c2nn(-c3ccccc3F)cc2CNCCc2cnc[nH]2)c(C)s1 | 1 | 97 | 97 | i | . | 9 | . | . | . | . | . | .
O=C(Nc1ccc(N2CCOCC2)cc1)c1ccncc1 | -3 | 100 | 97 | i | -0.11 | 1 | . | . | . | . | . | .
NC(=O)CCS(=O)(=O)c1ccc(Cl)cc1 | 4 | 96 | 94 | i | . | 8 | . | . | . | . | . | .
CCCn1c(SCC(N)=O)nc2c(c1=O)C1(CCCC1)Cc1ccccc1-2 | -3 | 106 | 103 | . | . | -4 | 0.013* | 0.031* | 0.036 | 0.017* | ? | 0.012*
O=C(C1CC(c2ccccc2O)=NO1)N1CCc2ccccc2C1 (centres undefined) | 5 | 105 | 96 | i | -3.2* | 0 | 0.0068 | 0.0053 | ? | 0.008 | 0.018 | 0.011
CCOC(=O)C1CCCN(CCC(=O)Nc2ccccc2C)C1 (centres undefined) | -4 | 109 | 102 | i | 0.33 | -8 | . | . | . | . | . | .
CCOC(=O)CN1C(=O)C2(OCCCO2)c2ccccc21 | -5 | 106 | 104 | i | 0.0073 | -5 | . | . | . | . | . | .
O=C(O)CCn1nnc(-c2cccs2)n1 | 0 | 97 | 100 | i | 0.19 | 8 | . | . | . | . | . | .
SMILES | STAT1 inh | STAT3 activator | STAT1 act | HSV replic up | Cl transport mod | STAT3 blocker | KCC2 sec1 | KCC2 bumet counter | KCC2 secondary2 | HEK counter1 | KCC2 ouabain | HEK counter2
Cc1ccc(OCC(=O)n2nc(C)cc2C)c(Br)c1 | 2 | 112 | 98 | i | -0.19 | -12 | . | . | . | . | . | .
Cc1cc(=O)[nH]c(SCC(=O)Nc2ccc(C(=O)O)cc2)n1 | 4 | 96 | 96 | i | -0.099 | 10 | . | . | . | . | . | .
CS(=O)(=O)c1ccc(-c2cn3cc(C(=O)O)ccc3n2)cc1 | 22 | 82 | 79 | i | 0.19 | 29 | . | . | . | . | . | .
COc1ccc(O)c(C(=O)c2cnc3c(c2)CN(C)C(=O)N3)c1 | 4 | 91 | 95 | i | -0.11 | 18 | . | . | . | . | . | .
O=c1oc(-c2cccs2)nc2sc3c(c12)CCCCC3 | 1 | 106 | 99 | i | . | 1 | . | . | . | . | . | .
CCc1cccc(C)c1NC(=S)NCC(c1cccnc1)N1CCOCC1 (centres undefined) | 0 | 103 | 100 | i | 0.95 | 0 | . | . | . | . | . | .
COc1ccccc1/C=C(/C#N)C(=O)O | . | . | . | i | 0.09 | . | . | . | . | . | . | .
CCOC(=O)c1cnn(-c2cc(C)nc3c(-c4ccccc4)c(C)nn23)c1N | 2 | 100 | 98 | i | -0.62 | 4 | . | . | . | . | . | .
